hERG protect: compounds protecting human hERG from proarrhythmic drug block; Q12809; CHO-hERG, FluxOR thallium flux, dofetilide IC70 present; activation (rescue from dofetilide block), less the hit threshold, % at 10 µM; 0.51% of 310,000 active;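 active means activation above the mean of controls blocked by dofetilide plus 5 SD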;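 further: thallium influx through hERG after potassium depolarization seen as dye fluorescence rise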
KCNK9 block: inhibitors of human KCNK9 two-pore domain potassium channel; HEK293 KCNK9, FluxOR thallium flux fluorescence; active compounds read low; 1.2% of 310,000 active; B-score at 10 µM;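 active means ratio B-score over 3 SD below the library mean, with starting fluorescence within 5 SD of its mean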;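 further: negative B-score means less thallium flux so channel inhibition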
Target sequence (Q9NPC2 whole entry, looked up, the tested form may be a part): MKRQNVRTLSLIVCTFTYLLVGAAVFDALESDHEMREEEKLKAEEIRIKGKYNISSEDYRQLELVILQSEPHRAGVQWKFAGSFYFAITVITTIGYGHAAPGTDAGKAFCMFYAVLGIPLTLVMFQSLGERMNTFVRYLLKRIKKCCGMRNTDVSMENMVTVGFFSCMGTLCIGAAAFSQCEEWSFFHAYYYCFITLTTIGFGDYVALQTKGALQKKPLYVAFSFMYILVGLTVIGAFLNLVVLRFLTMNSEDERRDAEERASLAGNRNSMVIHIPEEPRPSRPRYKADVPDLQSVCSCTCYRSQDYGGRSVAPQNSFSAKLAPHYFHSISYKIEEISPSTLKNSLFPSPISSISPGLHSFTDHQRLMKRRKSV
KCNQ1 inh: human KCNQ1 channel inhibition; P51787; CHO-K1 KCNQ1, FluxOR thallium flux fluorescence; active compounds read high; B-score at 10 µM; 1.3% of 310,000 active;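 active means compounds whose thallium flux B-score, printed positive for inhibition, exceeds three library SD while starting fluorescence stays within three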;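 further: channel opened by potassium depolarization with thallium stimulus after 20 min compound exposure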
KCNQ1 pot: potentiators or activators of human KCNQ1 potassium channel | B-score at 10 µM | AID 2648 | CHO-K1 KCNQ1, thallium flux FluxOR fluorescence; active compounds read high | 0.35% of 310,000 active | P51787;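 active means fluorescence ratio B-score, a plate-corrected score, at least three library SD, with initial intensity B-score within 5 SD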
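System: CHO-K1 cells stably expressing KCNQ1 / Medium: assay buffer for compound exposure, DMSO matched across wells / Reagent: thallium- and potassium-containing depolarizing buffer / Compound: one concentration, matched DMSO / Incubation: 20 min compound pretreatment at room temperature / Measured by: kinetic FluxOR fluorescence, 10 s baseline plus 110 s post-stimulus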
Kir21 block: Kir2.1 (mouse) channel inhibition; P35561; B-score at 10 µM; AID 1672; 0.85% of 310,000 active; HEK293-Kir2.1, FluxOR thallium flux fluorescence; active compounds read low;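 active means fluorescence ratio B-score at or below minus 3 SD of library scores, with starting-brightness B-score within 2 SD, cut at about -4.2 in these data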;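 further: channel flux triggered by added potassium and thallium sulfate stimulus; B-score of peak minus minimum fluorescence over baseline after thallium stimulus; more negative B-score means stronger Kir2.1 block with less thallium influx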
KCNK3 block: human KCNK3 channel inhibition, primary screen; O14649; CHO-KCNK3 thallium flux, FluxOR fluorescence; active compounds read low; B-score at 10 µM; 0.84% of 340,000 active;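 active means B-score under library mean minus 4 SD, starting fluorescence ratio at most library mean plus 5 SD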;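 further: more negative B-score means stronger inhibition of thallium flux through KCNK3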
KCNK9 block conf: human KCNK9 inhibitor confirmation | shares compounds with KCNK9 block | HEK293 KCNK9 cells, FluxOR thallium flux fluorescence | inhibition, % at 10 µM | 43% of 4,900 active;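 active means thallium signal inhibited by more than 5 SD of the compound-free buffer control wells, on both duplicate plates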;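 further: 0% = assay buffer control wells without compound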
Kir21 sel: tests whether KCNK9 modulators also affect mouse Kir2.1. shares compounds with KCNK9 block. Kir2.1 cells, FluxOR thallium flux fluorescence. 4% of 4,900 active. inhibition, % at 10 µM. AID 492993;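 active means thallium signal drop more than 5 SD beyond the mean of the no-compound control wells, seen in both duplicate plates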;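 further: signal is fluorescence rise after thallium addition divided by baseline fluorescence; plate controls were assay buffer only for no effect and full block by chlorpromazine control for full effect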
KCNK9 uninduced: non-induced cell nonspecific activity of KCNK9 modulators. shares compounds with KCNK9 block. non-induced KCNK9-HEK293, FluxOR thallium flux. inhibition, % at 10 µM. 40% of 4,900 active. AID 492997;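 active means thallium signal drop beyond 5 SD of the untreated control mean, on both duplicate plates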;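 further: plate controls were buffer only IC0 wells for no effect and SID17386958 at its maximal inhibitory level for full effect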
* marks the source's active call; other numbers are inactive results. This is a sample that favours compounds with a hit; in the whole collection about 3.7% have one here.

For CCOC(=O)C1CCN(C(=O)c2ccc(Oc3cc(Cl)cc(Cl)c3)o2)CC1 the results were hERG protect -0.6, KCNK9 block inactive, KCNQ1 inh inactive, KCNQ1 pot inactive, Kir21 block 0.1, KCNK3 block inactive, KCNK9 block conf inactive, Kir21 sel inactive and KCNK9 uninduced inactive.
`Cc1ccc(Nc2nc(-c3cccnc3)nc3ccccc23)cc1` gave hERG protect -2.7, KCNK9 block inactive, KCNQ1 inh inactive, KCNQ1 pot inactive, Kir21 block 0.28 and KCNK3 block inactive.
`COc1ccc(N(C(=O)c2cccnc2)S(=O)(=O)c2cc(OC)ccc2OC)cc1` gave hERG protect -5.6, KCNK9 block inactive, KCNQ1 inh inactive, KCNQ1 pot inactive, Kir21 block -0.08 and KCNK3 block inactive.
For CCc1ccc(N=C2NC(=O)/C(=C/c3ccc(OCC(=O)O)c(OC)c3)S2)cc1 the results were hERG protect -2.8, KCNK9 block inactive, KCNQ1 inh inactive, KCNQ1 pot inactive, Kir21 block -1.95, KCNK3 block inactive, KCNK9 block conf inactive, Kir21 sel inactive and KCNK9 uninduced inactive.
Cc1noc(C)c1C(=O)OCC(=O)Nc1ncc(C(F)(F)F)cc1Cl was read as KCNK3 block inactive.
`COc1cc(C)ccc1N(CCCN1C(=O)c2cccc3cccc(c23)C1=O)C(=O)c1cccs1` gave hERG protect -22.0, KCNK9 block -14.1*, KCNQ1 inh inactive, KCNQ1 pot inactive, Kir21 block 1.22, KCNK3 block inactive, KCNK9 block conf 80.0%*, Kir21 sel inactive and KCNK9 uninduced 33.5%*.
For Cc1cc(C)nc(SCc2nnc(SCc3ccccc3Cl)o2)n1 the results were hERG protect -12.1, KCNK9 block -8.45*, KCNQ1 inh inactive, KCNQ1 pot inactive, Kir21 block -2.01, KCNK3 block inactive, KCNK9 block conf 47.0%*, Kir21 sel inactive and KCNK9 uninduced inactive.
Screening O=S(=O)(c1ccc(Oc2ccc(Br)cc2)cc1)N1CCOCC1 returned hERG protect -13.0, KCNK9 block inactive, KCNQ1 inh inactive, KCNQ1 pot inactive, Kir21 block 0.43, KCNK3 block inactive, KCNK9 block conf inactive, Kir21 sel inactive and KCNK9 uninduced inactive.
Screening O=C(c1ccc([N+](=O)[O-])cc1[N+](=O)[O-])n1cnc2ccccc21 returned hERG protect -35.6, KCNK9 block inactive, KCNQ1 inh inactive, KCNQ1 pot inactive, Kir21 block 0 and KCNK3 block inactive.
For COC(=O)c1ccc(OC)c(CN2CCCN(Cc3cc(C)ccc3C)S2(=O)=O)c1 the results were hERG protect -4.8, KCNK9 block -16.9*, KCNQ1 inh inactive, KCNQ1 pot inactive, Kir21 block -0.59, KCNK3 block inactive, KCNK9 block conf 62.0%*, Kir21 sel inactive and KCNK9 uninduced 27.5%*.
Screening CCN(C(=O)COc1ccc2ccc(=O)oc2c1)C1CCCCC1 returned KCNK3 block inactive.
`O=C(NCc1ccccc1CN1CCCC1)c1cccc(N2CCCC2=O)c1` gave KCNK3 block inactive.
`CCOC(=O)Cc1c(C)nc(SC)[nH]c1=O` gave hERG protect -4.8, KCNK9 block inactive, KCNQ1 inh inactive, KCNQ1 pot inactive, Kir21 block -0.4 and KCNK3 block inactive.
Screening CN(C(=O)c1ccnn1C)C1CCCN(Cc2ccccc2F)C1 (stereo not drawn) returned hERG protect -4.1, KCNK9 block inactive, KCNQ1 inh inactive, KCNQ1 pot inactive, Kir21 block 1.37 and KCNK3 block inactive.
COc1ccc(C(=O)C2CCCN(C(=O)c3cccc(Cn4cccn4)c3)C2)cc1F (stereo not drawn) was read as hERG protect -15.2, KCNK9 block inactive, KCNQ1 inh inactive, KCNQ1 pot inactive, Kir21 block -1.16, KCNK3 block inactive, KCNK9 block conf inactive, Kir21 sel inactive and KCNK9 uninduced inactive.
COc1ccc(NC(=O)C23CC4CC(C2)CC(c2ccccc2)(C4)C3)c(OC)c1 was read as hERG protect -2.1, KCNK9 block inactive, KCNQ1 inh inactive, KCNQ1 pot inactive, Kir21 block 0.35, KCNK3 block inactive, KCNK9 block conf inactive, Kir21 sel inactive and KCNK9 uninduced inactive.
O=C(/C=C/c1cccs1)c1cc(Br)ccc1OC(=O)N1CCOCC1 was read as hERG protect -2.6, KCNK9 block -9.75*, KCNQ1 inh inactive, KCNQ1 pot inactive, Kir21 block 0.64, KCNK3 block inactive, KCNK9 block conf 29.5%*, Kir21 sel inactive and KCNK9 uninduced 23.0%*.
For CCCCOCCCN1CC(=O)N2[C@@H](Cc3c([nH]c4ccccc34)C2(C)C)C1=O the results were hERG protect -3.2, KCNK9 block inactive, KCNQ1 inh inactive, KCNQ1 pot inactive, Kir21 block -4.6 and KCNK3 block inactive.
For COc1cc(-c2nc(-c3ccccc3)c(-c3cccs3)[nH]2)cc(OC)c1O the results were hERG protect -20.6, KCNK9 block -10.4*, KCNQ1 inh inactive, KCNQ1 pot inactive, Kir21 block -0.58, KCNK3 block inactive, KCNK9 block conf 51.0%*, Kir21 sel inactive and KCNK9 uninduced inactive.
For COP(=O)(OC)c1nc(-c2ccc(C)cc2)oc1N1CCCCC1 the results were hERG protect -1.1, KCNK9 block inactive, KCNQ1 inh inactive, KCNQ1 pot inactive, Kir21 block 0.67 and KCNK3 block inactive.
For CSc1ccc(C(=O)C2CCCN(C(=O)c3ccsc3)C2)cc1 (stereo not drawn) the results were hERG protect -13.8, KCNK9 block inactive, KCNQ1 inh inactive, KCNQ1 pot inactive, Kir21 block 1.19, KCNK3 block inactive, KCNK9 block conf inactive, Kir21 sel inactive and KCNK9 uninduced inactive.
